Screening data: PubChem, several laboratories
Rows were chosen to be rich in hits. Some 2.6% of all compounds tested hit in one or more screens of this group.
Rin1-Abl PPI inh: human Rin1-Abl interaction inhibition; inhibition, % at 7.35 µM; hit rate 0.4% among 360,000; TR-FRET Rin1/Abl binding, biochemical; P00519+Q13671; in the data active means inhibition above about 5%, passing the limit was not always enough
Rce1 inhib: blocks yeast Ras-converting enzyme; AID 2563; yeast membranes, quenched prenylated peptide cleavage fluorescence; hit rate 0.27% among 290,000; Q03530; calls only;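 active means fall in fluorescence gain of 50% or more versus controls, with final raw signal at or below 3038400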;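 further: plate controls were neutral control wells for no effect and wells lacking membranes for full effect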
Myeloid diff 2: promotes myeloid progenitor differentiation | hit rate 1% among 360,000 | ER-HoxA9 myeloid progenitors, lysozyme-GFP differentiation, flow cytometry | calls only at 10 µM;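 active means normalized GFP-positive differentiation at or above the plate's own cutoff, the solvent-only control mean plus 3 SD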;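 further: cells exposed to compound for four days before flow analysis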
GRK2 inh: human GRK2 inhibition via aptamer displacement. P25098. bead flow cytometry, FAM-aptamer displacement from GRK2. inhibition of aptamer binding, % at 10 µM. hit rate 0.59% among 330,000;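 active means inhibition of aptamer binding above 40%, roughly 3 SD of noise, on plates passing a quality check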;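 further: median bead fluorescence of bound FAM aptamer so fluorescent compounds give negative values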
SKN-1 block: inhibitors of C. elegans SKN-1; inhibition, % at 21.8 µM; hit rate 0.49% among 360,000; AID 624304; C. elegans VP596 Pgst-4::GFP/RFP ratio, acrylamide-induced, 24 h;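 active means interference check ratio from 0.5 to 1.5 plus GFP to RFP signal ratio inhibition reaching or exceeding a fixed threshold, cut at about 30% in these data, passing the limit was not always enough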
T cell HTS: modulates CD8 T cell binding to vesicles; hit rate 0.068% among 330,000; response (vesicle binding), % at 7 µM; AID 2052; 2C CD8+ T cell-vesicle binding, flow cytometry; active compounds read low;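 active means response, share of CD8 T cells binding vesicles, and their 90th percentile fluorescence all below set limits, cut at about 80% in these data, passing the limit was not always enough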;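 further: values below 100% mean blocked vesicle binding to the CD8+ T cells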
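System: murine 2C transgenic CD8+ T lymphocytes; also added: QL9-loaded Drosophila micro-vesicles; times: binding 1.5 h at 37 °C; measured by: flow cytometry, PE anti-B7-1 (FL2) versus Alexa647 anti-CD8 (FL8), PFA-fixed; control set: Peptide-free naked vesicles (low) and QL9 vesicles with 0.7% DMSO vehicle (high)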
Rin1 Abl conf: Rin1-Abl interaction inhibition confirmation. shares compounds with Rin1-Abl PPI inh. TR-FRET Rin1-Abl binding, purified proteins. hit rate 49% among 1,300. inhibition, % at 7.35 µM
GFP quench: quenches GFP fluorescence, counter-screen for Rin1-Abl inhibitors; shares compounds with Rin1-Abl PPI inh; inhibitors/quenchers counterscreen; inhibition, % at 6.75 µM; hit rate 8.5% among 1,300; AID 602125;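 further: ABL1-eGFP fusion protein alone without its partner RIN1-SBP; 0% = protein with vehicle and 100% = wells lacking protein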
GFP quench dose: quenches GFP in dose response, Rin1-Abl counter-screen; shares compounds with Rin1-Abl PPI inh; GFP fluorescence interference/quenching counterscreen; IC50, µM; 230 tested, under 10 active; AID 602182; call rule not given here;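 further: ABL1-eGFP fusion protein alone without its RIN1 binding partner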
* marks the source's active call; other numbers are inactive results. Unless noted, no stated cut-off is given here; in the data, active means inhibition above about 6.5%; inactive means the rest.

Screening Cc1ccc(S(=O)(=O)Nc2ccnc(-c3cccnc3)n2)cc1 returned Rin1-Abl PPI inh 1, Rce1 inhib inactive, Myeloid diff 2 inactive, GRK2 inh 6, SKN-1 block -3 and T cell HTS 126.
Screening CCN(CC)c1ccc(/C=N/NC(=O)c2cccc(S(=O)(=O)Nc3ccccc3OC)c2)cc1 returned Rin1-Abl PPI inh -3, Rce1 inhib inactive, Myeloid diff 2 inactive, GRK2 inh 2, SKN-1 block 8 and T cell HTS 202.
`Cc1ccc(N(CC(=O)NCc2ccc(F)cc2)C(=O)c2csnn2)cc1C` gave Rin1-Abl PPI inh -1, Rce1 inhib inactive, Myeloid diff 2 inactive, GRK2 inh 0, SKN-1 block -11 and T cell HTS 418.
For Cc1cccc(-c2sc(Nc3ccccc3)n[n+]2-c2ccc(F)cc2)c1 the results were Rin1-Abl PPI inh 3, Rce1 inhib inactive, Myeloid diff 2 inactive, GRK2 inh 1, SKN-1 block 6 and T cell HTS 186.
`O=C(Nc1nc(-c2ccccn2)cs1)c1ccc(F)c(S(=O)(=O)N2CCOCC2)c1` gave Rin1-Abl PPI inh -3, Myeloid diff 2 inconclusive, GRK2 inh 2, SKN-1 block 3 and T cell HTS 306.
For CC1(C(=O)Nc2ccccc2)Cc2c(-c3cccc(C(N)=O)c3)ccnc2O1 (centres undefined) the results were Rin1-Abl PPI inh 14*, Myeloid diff 2 inactive, SKN-1 block 11, Rin1 Abl conf 15* and GFP quench -1.
`CS/C(=N\S(=O)(=O)c1cccs1)Nc1ccc(F)c(Cl)c1` gave Rin1-Abl PPI inh 5.0*, Rce1 inhib inactive, Myeloid diff 2 inactive, GRK2 inh 0, SKN-1 block -14, T cell HTS 286, Rin1 Abl conf -3 and GFP quench 1.
O=C(CCS(=O)(=O)c1ccc(Br)cc1)N1CCN(c2ccccc2Cl)CC1 was read as Rin1-Abl PPI inh 9.0*, Rce1 inhib inactive, Myeloid diff 2 inactive, GRK2 inh 0, SKN-1 block 10, T cell HTS 629, Rin1 Abl conf -1 and GFP quench 0.
Screening CCOC(=O)c1ccc(NC(=O)COc2ccccc2CNCCc2ccccc2)cc1 returned Rin1-Abl PPI inh 19*, Rce1 inhib inactive, Myeloid diff 2 inactive, GRK2 inh 0, SKN-1 block -23, T cell HTS 378, Rin1 Abl conf 24*, GFP quench 1 and GFP quench dose >68.
`CS/C(=N\S(=O)(=O)c1cccs1)Nc1cccc(Cl)c1C` gave Rin1-Abl PPI inh 0, Rce1 inhib inactive, Myeloid diff 2 inactive, GRK2 inh 4, SKN-1 block -7 and T cell HTS 273.
NC(=S)NN=Cc1cc(-c2cccc(N)c2)ccn1 was read as Rin1-Abl PPI inh 11*, Myeloid diff 2 inactive, SKN-1 block -3, Rin1 Abl conf 14* and GFP quench 5.
`Fc1ccc(C2=NN(c3ccccc3)C(c3ccco3)C2)cc1` (centres undefined) gave Rin1-Abl PPI inh 4, Rce1 inhib inactive, Myeloid diff 2 inactive, GRK2 inh 0, SKN-1 block -1 and T cell HTS 654.
CCOC(=O)CCCCCC(=O)Nc1ccc2c(c1)C(=O)N([C@H](C)CO)C[C@H](C)[C@@H](CN(C)C(=O)Nc1ccccc1)OCCCC[C@@H](C)O2 was read as Rin1-Abl PPI inh 16*, Myeloid diff 2 inactive, SKN-1 block 11, Rin1 Abl conf 22*, GFP quench -1 and GFP quench dose >68.
For COc1ccc(C(=O)CC(C#N)c2ccc3c(c2)OCO3)cc1OC (centres undefined) the results were Rin1-Abl PPI inh 11*, Myeloid diff 2 inactive, SKN-1 block 18, Rin1 Abl conf -3 and GFP quench 0.
CCCCCCSc1ccc([C@@H]2[C@H]3C(=O)N(C)C(=O)[C@H]3[C@]3(C(=O)OC)CCCCN23)cc1 was read as Rin1-Abl PPI inh 10*, Rce1 inhib inactive, Myeloid diff 2 inactive, GRK2 inh 0, SKN-1 block -11, T cell HTS 269, Rin1 Abl conf -2 and GFP quench -1.
`CCN1CCN(C(=O)N2CCOCC2)CC1` gave Rin1-Abl PPI inh 2, Rce1 inhib inactive, Myeloid diff 2 inactive, GRK2 inh 0, SKN-1 block 12 and T cell HTS 158.
C[C@H](CO)N1C[C@H](C)[C@@H](CN(C)Cc2ccccc2)Oc2c(NS(=O)(=O)c3ccccc3)cccc2C1=O was read as Rin1-Abl PPI inh 1, Myeloid diff 2 inactive, GRK2 inh 0, SKN-1 block -3 and T cell HTS 425.
`CCOC(=O)N1CCN(C(=O)CSc2nnc(Cc3cccn3C)n2CCc2ccccc2)CC1` gave Rin1-Abl PPI inh 5.7*, Rce1 inhib inactive, Myeloid diff 2 inactive, GRK2 inh 0, SKN-1 block 10, T cell HTS 337, Rin1 Abl conf -1 and GFP quench -1.
`O=C(N=C1SC2CS(=O)(=O)CC2N1c1cccc(Cl)c1Cl)C1CC1` (centres undefined) gave Rin1-Abl PPI inh 4, Rce1 inhib inactive, Myeloid diff 2 inactive, GRK2 inh 0, SKN-1 block -2 and T cell HTS 517.
Screening Cc1cc(C)c(CN2CCN(CCCn3ccc(NC(=O)OCc4ccccc4)nc3=O)CC2)c(C)c1 returned Rin1-Abl PPI inh 7.9*, Myeloid diff 2 inactive, SKN-1 block 12, Rin1 Abl conf 8.0* and GFP quench 2.
O=C(NNC(=O)C1COc2ccccc2O1)c1ccccc1O (centres undefined) was read as Rin1-Abl PPI inh 2, Myeloid diff 2 inactive and SKN-1 block 12.
`OC[C@@H]1CN(Cc2ccc(-c3ccccc3)cc2)C[C@H](n2cnc3c(NC4CCC4)ncnc32)O1` gave Rin1-Abl PPI inh 18*, Myeloid diff 2 inactive, SKN-1 block -4, Rin1 Abl conf 24*, GFP quench -1 and GFP quench dose >68.
COc1ccc(CCC(=O)NCCc2nc3ccccc3[nH]2)cc1 was read as Rin1-Abl PPI inh 6.0*, Rce1 inhib inactive, Myeloid diff 2 inactive, GRK2 inh 0, SKN-1 block -22, T cell HTS inactive, Rin1 Abl conf -2 and GFP quench -1.
For C[C@H](O)[C@@H]1C(=O)N2CCc3ccc(-c4cccc(F)c4)cc3[C@@H]2C[C@@H]1N(C)C(=O)Nc1ccccc1 the results were Rin1-Abl PPI inh -1, Myeloid diff 2 inactive and SKN-1 block 2.
